Results taken from ChEMBL document CHEMBL1641413, “Identification of 3-sulfonylindazole derivatives as potent and selective 5-HT(6) antagonists” (Bioorg Med Chem, 2011).
Calls of active or inactive are those of the source. The rule behind the calls is not given here.

Legend:
[1] = molecular target: T1, 5-hydroxytryptamine receptor 6 (Homo sapiens, UniProt P50406); experiment: Displacement of [3H]-LSD from cloned human 5-HT6 receptor expressed in human HeLa cells; assay type: cell-based
Summary of the method: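 Radioligand displacement of [³H]-LSD from cloned human 5-HT6 receptors stably expressed in HeLa cells; compounds tested as HCl salts; Ki values determined in triplicate.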

[2] = molecular target: T1, 5-hydroxytryptamine receptor 6; experiment: Antagonist activity at cloned human 5-HT6 receptor expressed in human HeLa cells assessed as inhibition of 5HT-induced cyclic AMP formation; assay type: functional, cell-based
[3] = molecular target: T2, 5-hydroxytryptamine receptor 1A (Homo sapiens, UniProt P08908); experiment: Binding affinity to 5-HT1A receptor
T2 sequence (P08908 whole entry): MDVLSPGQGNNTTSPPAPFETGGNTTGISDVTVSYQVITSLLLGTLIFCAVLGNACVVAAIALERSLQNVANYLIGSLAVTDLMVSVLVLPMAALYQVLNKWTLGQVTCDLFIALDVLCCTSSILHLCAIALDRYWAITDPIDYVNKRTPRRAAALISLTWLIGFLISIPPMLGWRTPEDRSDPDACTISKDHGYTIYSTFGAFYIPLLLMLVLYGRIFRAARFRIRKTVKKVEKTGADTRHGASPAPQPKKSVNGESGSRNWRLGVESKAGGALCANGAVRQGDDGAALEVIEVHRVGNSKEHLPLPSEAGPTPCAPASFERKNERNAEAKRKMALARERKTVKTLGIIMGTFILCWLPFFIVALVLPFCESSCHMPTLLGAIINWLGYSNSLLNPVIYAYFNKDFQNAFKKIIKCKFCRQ

[4] = molecular target: 5-hydroxytryptamine receptor 1B (Homo sapiens, UniProt P28222); experiment: Binding affinity to 5-HT1B receptor
[5] = molecular target: 5-hydroxytryptamine receptor 1D (Homo sapiens, UniProt P28221); experiment: Binding affinity to 5-HT1D receptor
[6] = molecular target: T3, 5-hydroxytryptamine receptor 2B (Homo sapiens, UniProt P41595); experiment: Binding affinity to 5-HT2B receptor
[7] = molecular target: T4, 5-hydroxytryptamine receptor 2C (Homo sapiens, UniProt P28335); experiment: Binding affinity to 5-HT2C receptor
T4 sequence (P28335 whole entry): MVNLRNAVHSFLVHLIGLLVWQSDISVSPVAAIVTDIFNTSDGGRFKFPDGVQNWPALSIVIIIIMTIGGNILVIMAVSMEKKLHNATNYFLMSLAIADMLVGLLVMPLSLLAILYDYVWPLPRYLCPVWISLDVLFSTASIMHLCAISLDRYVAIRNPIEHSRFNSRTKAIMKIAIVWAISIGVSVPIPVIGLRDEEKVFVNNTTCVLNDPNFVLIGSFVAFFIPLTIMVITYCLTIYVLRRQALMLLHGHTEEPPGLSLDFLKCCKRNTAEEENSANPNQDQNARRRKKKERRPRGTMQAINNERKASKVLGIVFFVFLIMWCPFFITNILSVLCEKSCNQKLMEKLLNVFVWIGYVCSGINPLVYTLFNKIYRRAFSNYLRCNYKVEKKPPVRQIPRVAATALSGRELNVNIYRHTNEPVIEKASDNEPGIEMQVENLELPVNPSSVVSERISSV

[8] = molecular target: 5-hydroxytryptamine receptor 7 (Homo sapiens, UniProt P34969); experiment: Binding affinity to 5-HT7 receptor
[9] = molecular target: T5, Alpha-2A adrenergic receptor (Homo sapiens, UniProt P08913); experiment: Binding affinity to adrenergic alpha2A receptor
T5 sequence (P08913 whole entry): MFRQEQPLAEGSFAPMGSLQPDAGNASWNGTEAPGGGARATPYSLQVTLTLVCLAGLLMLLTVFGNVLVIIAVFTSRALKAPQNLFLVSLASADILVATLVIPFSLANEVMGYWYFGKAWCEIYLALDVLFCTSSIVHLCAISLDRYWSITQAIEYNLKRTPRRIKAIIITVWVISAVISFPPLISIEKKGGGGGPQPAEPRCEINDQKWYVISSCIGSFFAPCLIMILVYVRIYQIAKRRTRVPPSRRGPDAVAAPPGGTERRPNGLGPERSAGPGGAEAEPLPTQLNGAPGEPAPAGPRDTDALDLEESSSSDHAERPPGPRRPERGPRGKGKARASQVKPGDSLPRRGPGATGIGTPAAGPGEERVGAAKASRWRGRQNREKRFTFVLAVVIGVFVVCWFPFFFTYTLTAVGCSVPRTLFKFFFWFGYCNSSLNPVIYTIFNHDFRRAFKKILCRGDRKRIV

D(2) dopamine receptor = D(2) dopamine receptor (Homo sapiens, UniProt P14416); experiment: Binding affinity to dopamine D2 receptor
[10] = molecular target: T3, 5-hydroxytryptamine receptor 2B; experiment: Agonist activity at 5-HT2B receptor at 0.1 nM to 10 uM by FLIPR assay; assay type: functional
[11] = Solubility of the compound in water; assay type: physicochemical
[12] = Half life in rat microsomes; assay type: ADME, Microsome
[13] = Half life in human microsomes; assay type: ADME, Microsome
[14] = Binding affinity to P-glycoprotein
[15] = % bound in plasma; assay type: ADME, cell-free; conditions: read-out: PPB
Rattus norvegicus = experiment: Cognitive enhancing effect in rat assessed as inhibition of scopolamine-induced memory deficit at 10 mg/kg, po by novel object recognition test; assay type: functional, organism-based; set-up: dose 10 mg/kg
Summary of the method: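 Rats given compound orally at 10 mg/kg; scopolamine-induced memory deficit assessed in a novel object recognition assay.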

D(2) dopamine receptor, sequence (P14416 whole entry): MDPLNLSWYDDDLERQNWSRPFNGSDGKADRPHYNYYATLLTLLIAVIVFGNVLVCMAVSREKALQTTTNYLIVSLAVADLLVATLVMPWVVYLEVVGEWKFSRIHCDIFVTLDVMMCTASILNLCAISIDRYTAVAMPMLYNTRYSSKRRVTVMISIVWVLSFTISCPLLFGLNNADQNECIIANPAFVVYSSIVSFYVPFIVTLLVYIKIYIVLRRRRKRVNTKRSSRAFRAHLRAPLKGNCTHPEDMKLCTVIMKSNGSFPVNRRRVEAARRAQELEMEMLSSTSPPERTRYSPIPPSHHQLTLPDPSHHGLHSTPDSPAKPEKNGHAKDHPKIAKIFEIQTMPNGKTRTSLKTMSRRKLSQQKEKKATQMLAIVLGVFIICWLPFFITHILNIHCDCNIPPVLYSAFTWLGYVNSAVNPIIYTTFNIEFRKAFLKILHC
5-hydroxytryptamine receptor 1B, sequence (P28222 whole entry): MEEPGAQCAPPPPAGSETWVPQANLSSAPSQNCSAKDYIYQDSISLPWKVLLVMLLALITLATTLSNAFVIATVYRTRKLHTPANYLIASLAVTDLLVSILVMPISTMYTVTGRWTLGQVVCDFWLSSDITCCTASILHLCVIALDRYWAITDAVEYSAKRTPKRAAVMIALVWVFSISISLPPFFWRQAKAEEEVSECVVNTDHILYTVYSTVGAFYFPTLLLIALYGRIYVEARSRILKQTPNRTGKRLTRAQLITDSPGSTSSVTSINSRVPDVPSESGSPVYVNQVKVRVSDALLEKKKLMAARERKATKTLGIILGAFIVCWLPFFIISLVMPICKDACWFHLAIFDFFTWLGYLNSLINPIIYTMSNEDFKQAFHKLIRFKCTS
T1 sequence (P50406 whole entry): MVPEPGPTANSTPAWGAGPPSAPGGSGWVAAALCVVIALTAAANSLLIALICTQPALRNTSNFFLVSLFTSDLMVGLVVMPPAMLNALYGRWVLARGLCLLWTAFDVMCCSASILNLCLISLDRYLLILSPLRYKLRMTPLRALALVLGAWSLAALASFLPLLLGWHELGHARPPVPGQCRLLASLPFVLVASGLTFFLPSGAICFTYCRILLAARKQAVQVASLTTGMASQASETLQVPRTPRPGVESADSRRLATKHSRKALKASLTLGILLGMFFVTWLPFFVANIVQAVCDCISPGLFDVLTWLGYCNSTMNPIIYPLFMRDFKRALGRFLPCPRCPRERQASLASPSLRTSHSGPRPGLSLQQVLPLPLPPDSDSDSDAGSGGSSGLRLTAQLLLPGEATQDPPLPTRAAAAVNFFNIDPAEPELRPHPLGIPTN
5-hydroxytryptamine receptor 1D, sequence (P28221 whole entry): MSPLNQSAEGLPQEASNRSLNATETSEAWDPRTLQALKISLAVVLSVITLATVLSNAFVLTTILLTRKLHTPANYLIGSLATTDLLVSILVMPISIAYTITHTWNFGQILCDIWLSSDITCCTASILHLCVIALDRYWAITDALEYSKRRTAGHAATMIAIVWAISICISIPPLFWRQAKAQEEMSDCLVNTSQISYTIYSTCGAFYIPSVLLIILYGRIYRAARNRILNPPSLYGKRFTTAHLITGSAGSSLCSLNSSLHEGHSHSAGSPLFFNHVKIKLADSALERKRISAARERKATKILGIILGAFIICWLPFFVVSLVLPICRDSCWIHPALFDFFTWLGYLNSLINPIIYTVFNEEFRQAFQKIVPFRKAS
5-hydroxytryptamine receptor 7, sequence (P34969 whole entry): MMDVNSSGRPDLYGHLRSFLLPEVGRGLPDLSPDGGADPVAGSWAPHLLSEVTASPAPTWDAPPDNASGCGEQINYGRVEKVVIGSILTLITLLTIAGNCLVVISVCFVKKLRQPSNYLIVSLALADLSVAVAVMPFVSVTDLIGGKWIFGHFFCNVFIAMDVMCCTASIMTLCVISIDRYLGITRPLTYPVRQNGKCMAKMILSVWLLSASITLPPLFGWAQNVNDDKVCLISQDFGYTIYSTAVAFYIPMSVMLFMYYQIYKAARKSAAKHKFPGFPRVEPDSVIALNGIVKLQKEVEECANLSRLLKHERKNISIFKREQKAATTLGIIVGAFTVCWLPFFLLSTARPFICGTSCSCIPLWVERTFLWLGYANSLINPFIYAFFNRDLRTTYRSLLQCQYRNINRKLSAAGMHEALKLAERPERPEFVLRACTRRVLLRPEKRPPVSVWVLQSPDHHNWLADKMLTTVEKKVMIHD
T3 sequence (P41595 whole entry): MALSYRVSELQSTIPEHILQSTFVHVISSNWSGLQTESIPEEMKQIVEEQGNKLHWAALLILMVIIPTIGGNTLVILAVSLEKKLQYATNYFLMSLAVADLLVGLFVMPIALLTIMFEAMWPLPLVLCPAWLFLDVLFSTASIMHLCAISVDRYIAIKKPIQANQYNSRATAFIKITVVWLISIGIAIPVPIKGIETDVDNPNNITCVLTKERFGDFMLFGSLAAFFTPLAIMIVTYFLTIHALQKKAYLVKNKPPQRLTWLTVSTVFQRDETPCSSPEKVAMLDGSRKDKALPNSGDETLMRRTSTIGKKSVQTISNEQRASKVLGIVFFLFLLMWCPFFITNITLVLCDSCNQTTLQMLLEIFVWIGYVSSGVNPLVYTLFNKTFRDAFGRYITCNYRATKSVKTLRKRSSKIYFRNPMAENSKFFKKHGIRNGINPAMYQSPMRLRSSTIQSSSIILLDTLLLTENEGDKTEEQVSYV

| Ki [1] [nM] | IC50 [2] [nM] | Ki [3] [µM] | Ki [4] [µM] | Ki [5] [µM] | Ki [6] [nM] | Ki [7] [nM] | Ki [8] [µM] | Ki [9] [µM] | Ki (D(2) dopamine receptor) [µM] | Activity [10] | solubility [11] [µg/mL] | half-life [12] [min] | half-life [13] [min] | Activity [14] | fraction unbound [15] | SMILES | inhibition (Rattus norvegicus) |
| --- | --- | --- | --- | --- | --- | --- | --- | --- | --- | --- | --- | --- | --- | --- | --- | --- | --- |
| 0.7 | 15 | > 5 | > 5 | > 5 | 675 | > 5000 | 3.97 | > 5 | > 5 | inactive | > 100 | > 30 | > 30 | inactive | > 0.2 | Cl.O=S(=O)(c1cccc2ccccc12)c1n[nH]c2ccc(NC3CCNCC3)cc12 | Active |
| 1.1 | 8.2 | 3.01 | > 5 | 1.34 | 33 | > 5000 | > 5 | > 5 | > 5 | inactive | > 100 | > 30 | > 30 | inactive | > 0.2 | Cl.O=C(Nc1ccc2[nH]nc(S(=O)(=O)c3cccc4ccccc34)c2c1)C1CCNCC1 | Active |
| 1.5 | 3.8 | > 5 | > 5 | > 5 | 344 | 573 | > 5 | > 5 | > 5 | inactive | > 100 | > 30 | > 30 | inactive | > 0.2 | Cl.NCCC(=O)Nc1ccc2[nH]nc(S(=O)(=O)c3cccc4ccccc34)c2c1 | – |
